Source: ChEMBL document CHEMBL4350963, “Discovery and Lead-Optimization of 4,5-Dihydropyrazoles as Mono-Kinase Selective, Orally Bioavailable and Efficacious Inhibitors of Receptor Interacting Protein 1 (RIP1) Kinase” (J Med Chem, 2019)
Converted amounts (≈) assume the structure as drawn.

Experiments:
[1] = Chromatographic hydrophobicity index, log D of the compound at pH 7.4 by reverse-phase HPLC analysis; assay type: physicochemical; conditions: buffer
Outline: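 Log D at pH 7.4 was calculated from the retention time on a fast-gradient reverse-phase HPLC run.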

[2] = Volume of distribution at steady state in rat at 1 mg/kg, iv; assay type: ADME, organism-based; conditions: in vivo, read-out: Vdss
[3] = AUC (0 to infinity) in rat at 1 mg/kg, iv; assay type: ADME, organism-based; design: dose 1 mg/kg, time infinity, route intravenous; conditions: in vivo
Outline: (§1)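 Rat pharmacokinetics: the iv arm was dosed at 1 mg/kg in 5% DMSO/20% Cavitron aqueous solution. The oral arm was dosed at 2 mg/kg in 5% DMSO/6% Cavitron aqueous solution. Bioavailability was calculated non-crossover, from average exposures in separate oral and iv studies.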

[4] = Cmax in rat at 2 mg/kg, po; assay type: ADME, organism-based; design: dose 2 mg/kg, route oral; conditions: in vivo; outline: as §1
[5] = Tmax in rat at 2 mg/kg, po; assay type: ADME, organism-based; conditions: in vivo
[6] = AUC (0 to infinity) in rat at 2 mg/kg, po; assay type: ADME, organism-based; design: dose 2 mg/kg, route oral, time infinity; conditions: in vivo; outline: as §1
[7] = Solubility of the compound in fasted state simulated intestinal fluid measured after 4 hrs using crystalline sample; assay type: physicochemical
[8] = Lipophilicity, log P of the compound; assay type: physicochemical; conditions: octanol/water
[9] = Drug metabolism in rat blood assessed as hydroxylation; assay type: ADME, tissue-based
[10] = Drug metabolism in rat bile assessed as hydroxylation; assay type: ADME, tissue-based
[11] = Drug metabolism in rat urine assessed as hydroxylation; assay type: ADME
[12] = Drug exposure in rat at 2 mg/kg, po; assay type: ADME, organism-based; conditions: in vivo, BLD = below limit of detection; outline: as §1
[13] = Oral bioavailability in rat at 2 mg/kg; assay type: ADME, organism-based; conditions: in vivo

Compound | chromatographic logD [1] | further results
CC(C)(C)C(=O)N1N=CCC1C1CCOCC1 (stereo unspecified) | 4.1 | –
CC(C)(C)C(=O)N1N=CCC1c1cccnc1 (stereo unspecified) | 3.2 | Cmax [4]: 360 ng/mL; Tmax [5]: 5 min; AUC(0-inf) [6]: 260 ng·h/mL
CC(C)(C)C(=O)N1N=CCC1c1c[nH]cn1 (stereo unspecified) | 1.7 | –
C[C@@H]1C=NN(C(=O)C(C)(C)C)[C@@H]1c1ccccc1 | 6.5 | –
CC(C)(C)C(=O)N1N=CCC1C1CCCC1 (stereo unspecified) | 6.7 | –
CC(C)(C)C(=O)n1nccc1-c1ccccc1 | 8.3 | –
CC(C)(C)C(=O)N1N=CCC1c1ccncc1 (stereo unspecified) | 3.2 | –
CC(C)(C)C(=O)N1CCC1c1ccccc1 (stereo unspecified) | 5 | –
CC(C)(C)C(=O)N1N=CCC1c1ccc(C(C)(C)C)cc1 (stereo unspecified) | 8 | –
CC(C)(C)C(=O)N1N=CCC1c1ccc(S(C)(=O)=O)cc1 (stereo unspecified) | 4.1 | –
CC(C)(C)C(=O)N1N=CCC1c1ccc(Cl)cc1 (stereo unspecified) | 6.6 | –
CC(C)(CN)C(=O)N1N=CCC1c1ccccc1 (stereo unspecified) | 1.4 | –
CC(C)(C)C(=O)N1N=CCC1c1cc[nH]n1 (stereo unspecified) | 2.7 | –
Cc1ccc(C2CC=NN2C(=O)C(C)(C)C)cc1 (stereo unspecified) | 6.4 | –
CC(C)(C)C(=O)N1N=CCC1c1ccccc1 (racemic) | 5.8 | –
O=C(c1ccncc1)N1N=CCC1c1ccccc1 (stereo unspecified) | 2.7 | –
O=C(c1cccnc1)N1N=CCC1c1ccccc1 (stereo unspecified) | 2.7 | –
O=C(c1ccccc1)N1N=CCC1c1ccccc1 (stereo unspecified) | 4.6 | –
CC(C)(C)C(=O)N1CCCCC1c1ccccc1 (stereo unspecified) | 6.7 | –

Compound | chromatographic logD [1] | further results
N#Cc1nccc(N2CCC(C(=O)N3N=CC[C@H]3c3cc(F)cc(F)c3)CC2)n1 | 5.1 | –
CC(C)C(=O)N1N=CCC1c1ccccc1 (stereo unspecified) | 4.4 | –
CC(C)(C)C(=O)N1N=CCC1c1cccc(Cl)c1 (stereo unspecified) | 6.6 | –
CC(C)(C)C(=O)N1N=CCC1c1cocn1 (stereo unspecified) | 3 | Cmax [4]: 345 ng/mL; Tmax [5]: 5 min; AUC(0-inf) [6]: 200 ng·h/mL
Cc1ccc(C2CC=NN2C(=O)C(C)(C)C)cc1F (stereo unspecified) | 6.6 | –
CC(C)(C)C(=O)N1CCNCC1c1ccccc1 (stereo unspecified) | 2.5 | –
CC(C)(C)C(=O)N1N=CC[C@H]1c1ccccc1 | 5.8 | logP [8]: 5.9; Drug metabolism [9]: Metabolite_Detected; Drug metabolism [10]: Metabolite_Detected; Drug metabolism [11]: Metabolite_Detected; Drug uptake [12]: Bld
CC(C)(C)C(=O)N1N=CCC1c1cc(F)cc(F)c1 (stereo unspecified) | 6.3 | –
CN1CCN(C(=O)C(C)(C)C)C(c2ccccc2)C1 (stereo unspecified) | 4.9 | –
N#Cc1cnc(N2CCC(C(=O)N3N=CC[C@H]3c3cc(F)cc(F)c3)CC2)cn1 | 5.2 | Cmax [4]: 73 ng/mL; Tmax [5]: 38 min; Vd [2]: 6.1 L/kg; AUC(0-inf) [3]: 400 ng·h/mL; bioavailability [13]: 99%
CC(C)(C)C(=O)N1N=CCC1C1CCCCC1 (stereo unspecified) | 7.3 | –
O=C(c1ccccn1)N1N=CCC1c1ccccc1 (stereo unspecified) | 2.4 | –
CC(C)(C)C(=O)N1CCOCC1c1ccccc1 (stereo unspecified) | 4.7 | –
CC(C)(C)C(=O)N1N=CCC1c1ccccn1 (stereo unspecified) | 3.5 | –
CC(C)(C)C(=O)N1N=CCC1c1cccc(F)c1 (stereo unspecified) | 5.9 | –
N#Cc1ccc(N2CCC(C(=O)N3N=CC[C@H]3c3cc(F)cc(F)c3)CC2)nn1 | 4.8 | –
CN1CCC(C2CC=NN2C(=O)C(C)(C)C)CC1 (stereo unspecified) | 1.4 | –
CC(C)(C)C(=O)N1CCSC1c1ccccc1 (stereo unspecified) | 5.6 | –
CC1=NN(C(=O)C(C)(C)C)[C@H](c2ccccc2)C1 | 6.4 | –

Further lines, with some results ahead:

chromatographic logD [1] | Compound | further results
2.7 | O=C(c1cnco1)N1CCC(C(=O)N2N=CC[C@H]2c2ccccc2)CC1 | Vd [2]: 2.1 L/kg; AUC(0-inf) [3]: 400 ng·h/mL
3 | O=C(C1CCOC1)N1N=CCC1c1ccccc1 (stereo unspecified) | –
4.7 | O=C(C1CCN(c2ncccn2)CC1)N1N=CC[C@H]1c1ccccc1 | –
2.6 | O=C(c1cccnc1)N1CCC(C(=O)N2N=CCC2c2ccccc2)CC1 (stereo unspecified) | –
2.1 | O=C(c1cn[nH]c1)N1CCC(C(=O)N2N=CCC2c2ccccc2)CC1 (stereo unspecified) | Vd [2]: 1.6 L/kg; AUC(0-inf) [3]: 360 ng·h/mL
5.4 | O=C(C1CCCC1)N1N=CCC1c1ccccc1 (stereo unspecified) | –
3.4 | CC(C)(CO)C(=O)N1N=CCC1c1ccccc1 (stereo unspecified) | –
2.9 | O=C(c1cocn1)N1CCC(C(=O)N2N=CCC2c2ccccc2)CC1 (stereo unspecified) | Vd [2]: 0.98 L/kg; AUC(0-inf) [3]: 290 ng·h/mL
5.4 | O=C(C1CCCCC1)N1CCC(C(=O)N2N=CCC2c2ccccc2)CC1 (stereo unspecified) | –
6.3 | O=C(C1CCN(c2ccccc2)CC1)N1N=CCC1c1ccccc1 (stereo unspecified) | –
3.1 | O=C(c1ccccn1)N1CCC(C(=O)N2N=CCC2c2ccccc2)CC1 (stereo unspecified) | –
3.1 | O=C(C1CCOCC1)N1N=CCC1c1ccccc1 (stereo unspecified) | Cmax [4]: 95 ng/mL; Tmax [5]: 5 min; AUC(0-inf) [6]: 44 ng·h/mL
4.4 | O=C(c1ccccc1)N1CCC(C(=O)N2N=CCC2c2ccccc2)CC1 (stereo unspecified) | –
3.4 | O=C(C1CCN(c2cccnn2)CC1)N1N=CC[C@H]1c1ccccc1 | –
2.5 | CC(=O)N1CCC(C(=O)N2N=CC[C@H]2c2ccccc2)CC1 | solubility thermodynamic at 4 h [7]: 7400 µg/mL (≈ 24.7 mM); Cmax [4]: 795 ng/mL; Tmax [5]: 30 min; AUC(0-inf) [6]: 1600 ng·h/mL; Vd [2]: 1.7 L/kg; AUC(0-inf) [3]: 420 ng·h/mL
3.2 | O=C(C1CCN(c2ccncn2)CC1)N1N=CC[C@H]1c1ccccc1 | –
4.7 | O=C(C1CCC1)N1N=CCC1c1ccccc1 (stereo unspecified) | –
3.2 | CCC(=O)N1CCC(C(=O)N2N=CCC2c2ccccc2)CC1 (stereo unspecified) | –
1.1 | CN1CCC(C(=O)N2N=CCC2c2ccccc2)CC1 (stereo unspecified) | –
5.9 | O=C(C1CCCCC1)N1N=CCC1c1ccccc1 (stereo unspecified) | –
2.5 | CC(=O)N1CCC(C(=O)N2N=CCC2c2ccccc2)CC1 (racemic) | –
6.3 | O=C(C1CCN(c2ccccc2)CC1)N1N=CC[C@H]1c1ccccc1 | –
4.9 | O=C(C1CCN(C(=O)C(F)(F)F)CC1)N1N=CCC1c1ccccc1 (stereo unspecified) | –
2 | O=C(c1c[nH]nn1)N1CCC(C(=O)N2N=CCC2c2ccccc2)CC1 (stereo unspecified) | Vd [2]: 1.3 L/kg; AUC(0-inf) [3]: 450 ng·h/mL
2.4 | O=C(c1cc[nH]n1)N1CCC(C(=O)N2N=CCC2c2ccccc2)CC1 (stereo unspecified) | –
3.2 | Cc1nnc(N2CCC(C(=O)N3N=CC[C@H]3c3ccccc3)CC2)o1 | Vd [2]: 1.6 L/kg; AUC(0-inf) [3]: 800 ng·h/mL
5.1 | O=C(C1CCN(c2ccccn2)CC1)N1N=CC[C@H]1c1ccccc1 | –
3 | O=C(c1cscn1)N1CCC(C(=O)N2N=CC[C@H]2c2ccccc2)CC1 | –
